1 molecule from publication PMC8542630 (Cell chemical biology, 2021) can be followed below.

For orientation: EC50 means the midpoint of the concentration-response curve. One may read the IC50 as the concentration that gives 50% inhibition. High values mean a need for much substance, low ones inhibition by little substance.

For test [1], the target named is GFP-Sc-Dyn AAA4 E/Q (E2819Q) (Saccharomyces cerevisiae, UniProt P36022, E2819Q). As to the kind of experiment: Microscale thermophoresis. The test is classed as binding, S. cerevisiae.
Test [2] deals with GFP-Sc-Dyn AAA3 E/Q (E2488Q) (Saccharomyces cerevisiae, UniProt P36022, E2488Q). As to the kind of experiment: Microscale thermophoresis. The format is binding, S. cerevisiae. For orientation: Microscale thermophoresis detects binding through changes in fluorescence in a small temperature gradient.
The target in a further test is Sc-Dyn-lyso (Saccharomyces cerevisiae, UniProt P36022). The experiment in a line: NADH-coupled steady-state ATPase assay, Sc-Dyn-lyso. The test is classed as biochemical, S. cerevisiae. The method in brief:
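Ten-dose DMSO serial dilution of test compound (stock top 4 mM) was preincubated 10 min at RT. MgATP (10 mM stock) started the reaction, and NADH fluorescence slopes were converted via an ADP standard curve.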

Test [3] deals with Sc-Dyn-lysoMut (AAA1 E/Q) (Saccharomyces cerevisiae, UniProt P36022, E1849Q). As to the kind of experiment: Microscale thermophoresis. The test is classed as binding, S. cerevisiae.

Regarding `N#Cc1c(C2(c3ccc(Cl)cc3)CC2)nn2c(=O)c(Oc3cccc(Br)c3)c[nH]c12` [compound 20, 6-(3-bromophenoxy)-2-[1-(4-chlorophenyl)cyclopropyl]-7-oxo-4H-pyrazolo[1,5-a]pyrimidine-3-carbonitrile], the EC50 is greater than 200 µM in test [1], 87 ± 104 µM in test [2] and 34 ± 11 µM in test [3]. Moreover, in test [2] (mean ± 95% CI, n=4), the “Hill slope, binding to AAA3 E/Q mutant (MST)” value is 0.8 ± 0.3. Moreover, it took 15 ± 3.1 µM to reach half-maximal inhibition against Sc-Dyn-lyso (IC50).
